Where “and” joins values, the source holds several entries; their conditions need not be identical. Equal values may be shown once. Read-outs that look alike come from different tables or passages of the source.
Columns and labels:
[1] = ABTS method; details: for IC50: read-out: ABTS scavenging IC50
[2] = target: Bacillus Pasteurii urease (Sporosarcina pasteurii, UniProt P41020); test: Urease inhibition assay; assay type: biochemical; details: 3 experiments
[3] = target: jack bean urease (Canavalia ensiformis, UniProt P07374); test: Urease inhibition assay; assay type: biochemical; details: for IC50: 3 experiments
jack bean urease, sequence (P07374 whole entry, looked up): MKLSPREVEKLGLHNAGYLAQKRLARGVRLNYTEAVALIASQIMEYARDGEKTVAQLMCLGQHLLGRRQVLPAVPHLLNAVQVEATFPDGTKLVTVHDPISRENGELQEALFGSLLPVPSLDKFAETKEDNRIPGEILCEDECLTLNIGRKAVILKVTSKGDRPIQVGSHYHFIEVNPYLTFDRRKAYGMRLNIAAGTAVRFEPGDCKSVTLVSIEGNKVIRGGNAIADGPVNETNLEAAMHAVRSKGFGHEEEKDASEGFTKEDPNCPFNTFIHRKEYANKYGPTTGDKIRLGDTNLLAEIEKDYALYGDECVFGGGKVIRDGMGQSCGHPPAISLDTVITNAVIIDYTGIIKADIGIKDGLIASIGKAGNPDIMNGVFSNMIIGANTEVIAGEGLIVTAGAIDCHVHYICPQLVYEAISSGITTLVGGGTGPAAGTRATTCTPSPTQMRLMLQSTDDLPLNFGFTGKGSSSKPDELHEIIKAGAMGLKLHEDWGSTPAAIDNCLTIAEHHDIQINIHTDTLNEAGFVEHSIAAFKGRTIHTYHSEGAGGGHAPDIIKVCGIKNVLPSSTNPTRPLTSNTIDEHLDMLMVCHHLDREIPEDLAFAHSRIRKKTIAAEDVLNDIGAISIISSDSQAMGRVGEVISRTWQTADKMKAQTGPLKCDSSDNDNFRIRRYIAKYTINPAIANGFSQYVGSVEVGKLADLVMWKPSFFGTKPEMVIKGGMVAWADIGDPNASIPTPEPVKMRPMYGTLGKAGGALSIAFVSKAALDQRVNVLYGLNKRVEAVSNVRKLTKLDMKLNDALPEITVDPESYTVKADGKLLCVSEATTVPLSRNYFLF

[4] = Superoxide anion scavenging assay; details: for IC50: read-out: superoxide anion scavenging IC50
[5] = DPPH free radical scavenging activity; details: for IC50: read-out: DPPH scavenging IC50
[6] = target: α-Glucosidase (Saccharomyces cerevisiae, UniProt P53341); test: α-Glucosidase inhibition assay; assay type: biochemical
α-Glucosidase, sequence (P53341 whole entry): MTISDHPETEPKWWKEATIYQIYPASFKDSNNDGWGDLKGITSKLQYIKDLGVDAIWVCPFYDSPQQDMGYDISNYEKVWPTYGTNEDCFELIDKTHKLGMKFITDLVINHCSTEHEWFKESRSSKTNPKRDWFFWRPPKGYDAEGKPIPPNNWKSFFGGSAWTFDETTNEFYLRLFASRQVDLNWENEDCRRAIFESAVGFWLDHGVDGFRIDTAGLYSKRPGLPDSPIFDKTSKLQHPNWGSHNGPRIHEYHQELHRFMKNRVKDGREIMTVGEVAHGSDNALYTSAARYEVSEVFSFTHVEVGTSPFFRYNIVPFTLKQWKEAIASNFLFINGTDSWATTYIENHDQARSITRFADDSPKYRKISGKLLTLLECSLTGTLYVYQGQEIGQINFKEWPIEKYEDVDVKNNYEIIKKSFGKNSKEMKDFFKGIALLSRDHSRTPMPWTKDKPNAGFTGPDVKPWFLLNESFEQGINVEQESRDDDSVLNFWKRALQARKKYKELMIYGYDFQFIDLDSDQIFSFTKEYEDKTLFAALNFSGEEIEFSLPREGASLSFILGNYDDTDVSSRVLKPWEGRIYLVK
Method in brief: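 Test compound (200–800 μg/mL) pre-incubated 5 min at 37 °C with 2 % w/v starch (sucrose) solution in 0.2 M Tris buffer, pH 8.0. 5 mM p-nitrophenyl-α-D-glucopyranoside added intermittently, then α-glucosidase (1 U/mL), 40 min at 35 °C. Stopped with […]; absorbance read at 405 nm. % inhibition = (control − sample)/control × 100; samples above 50 % taken to IC50.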

[7] = Enzyme (SEM ±) B.P Urease, IC50, mean ± SEM
[8] = Enzyme (SEM ±) J.B Urease, IC50, mean ± SEM

Bacillus Pasteurii urease, sequence (P41020 whole entry): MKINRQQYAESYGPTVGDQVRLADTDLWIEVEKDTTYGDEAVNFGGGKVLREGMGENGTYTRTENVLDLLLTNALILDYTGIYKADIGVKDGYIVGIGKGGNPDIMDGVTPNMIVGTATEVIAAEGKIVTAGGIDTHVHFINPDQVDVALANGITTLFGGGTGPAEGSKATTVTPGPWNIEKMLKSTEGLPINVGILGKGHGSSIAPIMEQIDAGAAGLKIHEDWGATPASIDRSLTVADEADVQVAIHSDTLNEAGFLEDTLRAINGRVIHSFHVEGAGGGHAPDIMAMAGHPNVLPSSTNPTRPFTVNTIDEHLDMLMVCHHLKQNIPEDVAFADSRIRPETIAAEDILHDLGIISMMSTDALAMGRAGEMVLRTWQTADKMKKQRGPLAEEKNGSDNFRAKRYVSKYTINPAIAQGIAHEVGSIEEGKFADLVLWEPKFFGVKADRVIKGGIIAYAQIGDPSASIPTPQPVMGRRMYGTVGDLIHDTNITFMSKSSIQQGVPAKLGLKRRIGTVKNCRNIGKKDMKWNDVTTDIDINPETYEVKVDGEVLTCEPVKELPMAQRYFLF
Bacillus Pasteurii urease, sequence (P41021 whole entry partner): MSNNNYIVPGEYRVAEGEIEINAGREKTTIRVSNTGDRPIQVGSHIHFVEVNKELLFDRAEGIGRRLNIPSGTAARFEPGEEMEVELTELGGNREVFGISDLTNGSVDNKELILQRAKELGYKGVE
Bacillus Pasteurii urease, sequence (P41022 whole entry partner): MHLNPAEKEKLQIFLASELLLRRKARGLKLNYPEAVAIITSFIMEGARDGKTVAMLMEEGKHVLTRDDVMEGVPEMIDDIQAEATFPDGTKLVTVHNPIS

SMILES | IC50 [1] | IC50 [2, 7] [µM] | Types of inhibition (urease) [3] | IC50 [3, 8] [µM] | IC50 [4] | IC50 [5] | Type of Inhibition (α-glucosidase and α-amylase) [6] | ABTS % Scavenging ([1]; 10 μM) | ABTS % Scavenging ([1]; 20 μM) | ABTS % Scavenging ([1]; 30 μM) | ABTS % Scavenging ([1]; 40 μM) | ABTS % Scavenging ([1]; 50 μM) | superoxide anion % scavenging ([4]; 25 μM) | superoxide anion % scavenging ([4]; 50 μM) | superoxide anion % scavenging ([4]; 75 μM) | superoxide anion % scavenging ([4]; 100 μM) | DPPH % Scavenging ([5]; 25 μM) [%] | DPPH % Scavenging ([5]; 50 μM) | DPPH % Scavenging ([5]; 75 μM) | DPPH % Scavenging ([5]; 100 μM) | other results
O=S(=O)(c1ccc(Br)cc1)N(Cc1ccccc1)c1nccs1 [Compound 21, N-benzyl-4-bromo-N-(thiazol-2-yl)benzenesulfonamide] | ~33 µM and 33 µM | 27 ± 0.48 | Non-competitive | 23.06 ± 0.11 | 45 ± 0.03 µM | ~45.2 µM and 45.2 µM | Competitive | 15.1 ± 0.05% | 30.5 ± 0.04% | 46.03 ± 0.11% | 72.05 ± 0.15% | 90.03 ± 0.51% | 33 ± 0.3% | 57 ± 0.13% | 82 ± 0.01% | 86 ± 0.11% | 35.1 ± 0.05 | 63.5 ± 0.11% | 90.5 ± 0.16% | 99.1 ± 0.32% | –
C=CCN(c1nccs1)S(=O)(=O)c1ccc(F)cc1 [Compound 31, N-Allyl-4-fluoro-N-(thiazol-2-yl)benzenesulfonamide] | 46.13 ± 0.13 µM | 51.39 ± 0.11 | Non-competitive | 46.02 ± 0.05 | 60 ± 0.05 µM | 66.3 ± 0.2 µM | Non-competitive | 29.31 ± 0.2% | 37.15 ± 0.28% | 41.11 ± 0.39% | 47.12 ± 0.17% | 73.04 ± 0.12% | 25 ± 0.11% | 46 ± 0.05% | 79 ± 0.33% | 104 ± 0.22% | 34.02 ± 0.1 | 43.1 ± 0.13% | 73.2 ± 0.5% | 90.5 ± 0.11% | –
O=S(=O)(c1ccccc1)N(Cc1ccccc1)c1nccs1 [Compound 22, N-Benzyl-N-(thiazol-2-yl)benzenesulfonamide] | 40.01 ± 0.01 µM | 18.7 ± 0.23 | Competitive | 15.31 ± 0.09 | 40 ± 0.06 µM | 57.2 ± 0.07 µM | Non-competitive | 12.04 ± 0.01% | 27.2 ± 0.5% | 47.03 ± 0.06% | 66.11 ± 0.31% | 86.13 ± 0.12% | 35 ± 0.02% | 57 ± 0.15% | 80 ± 0.25% | 87 ± 0.15% | 31.4 ± 0.08 | 50.1 ± 0.11% | 66.1 ± 0.23% | 79.5 ± 0.05% | –
NC(N)=S [Thiourea, reference compound] | – | – | – | – | – | – | – | – | – | – | – | – | – | – | – | – | – | – | – | – | IC50 ([2]; read-out: Enzyme (SEM ±) B.P Urease, IC50, mean ± SEM): 14.08 ± 0.05 µM; IC50 ([3]; read-out: Enzyme (SEM ±) J.B Urease, IC50, mean ± SEM): 10.12 ± 0.08 µM
O=[N+]([O-])c1ccc(S(=O)(=O)N(Cc2ccccc2)c2nccs2)cc1 [Compound 25, N-benzyl-4-nitro-N-(thiazol-2-yl)benzenesulfonamide] | 29.01 ± 0.14 µM | 53.32 ± 0.21 | Non-competitive | 48.1 ± 1.19 | – | 47.1 ± 0.08 µM | Non-competitive | 09.01 ± 0.09% | 28.05 ± 0.04% | 43.09 ± 0.01% | 70.02 ± 0.03% | 81.03 ± 0.91% | – | – | – | – | 35.2 ± 0.2 | 57.8 ± 0.11% | 71.6 ± 0.03% | 85.1 ± 0.41% | inhibition against both enzymes (J.B. and B.P urease), in words [3]: weak inhibition

Further lines, with some results ahead:

IC50 [1] | IC50 [2, 7] [µM] | Types of inhibition (urease) [3] | IC50 [3, 8] [µM] | IC50 [4] | IC50 [5] | Type of Inhibition (α-glucosidase and α-amylase) [6] | SMILES | ABTS % Scavenging ([1]; 10 μM) | ABTS % Scavenging ([1]; 20 μM) | ABTS % Scavenging ([1]; 30 μM) | ABTS % Scavenging ([1]; 40 μM) | ABTS % Scavenging ([1]; 50 μM) | superoxide anion % scavenging ([4]; 25 μM) | superoxide anion % scavenging ([4]; 50 μM) | superoxide anion % scavenging ([4]; 75 μM) | superoxide anion % scavenging ([4]; 100 μM) | DPPH % Scavenging ([5]; 25 μM) [%] | DPPH % Scavenging ([5]; 50 μM) | DPPH % Scavenging ([5]; 75 μM) | DPPH % Scavenging ([5]; 100 μM) | other results
~33 µM and 33 µM | 38.2 ± 0.36 | Non-competitive | 30.11 ± 0.07 | ~36 µM and 36 µM | ~38.3 µM and 38.3 µM | Competitive | C=CCN(c1nccs1)S(=O)(=O)c1ccc(C)cc1 [Compound 26, N-Allyl-4-methyl-N-(thiazol-2-yl)benzenesulfonamide] | 09.02 ± 0.03% | 24.03 ± 0.01% | 43.08 ± 0.09% | 75.07 ± 0.02% | 96.06 ± 0.21% | 27 ± 0.07% | 63 ± 0.01% | 73 ± 0.11% | 94 ± 0.51% | 43.2 ± 0.8 | 74.8 ± 0.3% | 88.5 ± 0.1% | 99.2 ± 0.2% | –
47.1 µM | 18.7 | Competitive | 16 ± 0.21 | 52.1 ± 0.01 µM | 45.5 ± 0.05 µM | Non-competitive | COc1ccc(S(=O)(=O)N(C)c2nccs2)cc1 [Compound 34, 4-Methoxy-N-methyl-N-(thiazol-2-yl)benzenesulfonamide] | 27.2 ± 0.01% | 35.6 ± 0.2% | 46.4 ± 0.2% | 69.8 ± 0.03% | 80.1 ± 0.08% | 18.2 ± 0.01% | 39.6 ± 0.2% | 69.4 ± 0.2% | 89.8 ± 0.03% | 29.2 ± 0.01 | 69.6 ± 0.2% | 78.4 ± 0.2% | 94.8 ± 0.03% | inhibition against both enzymes (α-glucosidase and α-amylase), in words [6]: weak inhibition
– | – | – | – | 33.4 µM and 35.4 µM and 39.1 µM and 38 µM | 30.4 µM and 42.2 µM and 45.1 µM and 35 µM | – | O=C1O[C@H]([C@@H](O)CO)C(O)=C1O [Ascorbic acid, reference compound] | – | – | – | – | – | 39 ± 0.09% and 49 ± 0.05% and 35 ± 0.33% and 25 ± 0.03% | 55 ± 0.05% and 53 ± 0.03% and 57 ± 0.13% and 60 ± 0.07% | 77 ± 0.12% and 75 ± 0.15% and 86 ± 0.53% and 67 ± 0.11% | 90 ± 0.02% and 93 ± 0.01% and 99 ± 0.11% and 82 ± 0.01% | – | 70.3 ± 0.01% and 68.2 ± 0.17% and 58.1 ± 0.05% and 69.3 ± 0.41% | 85.3 ± 0.01% and 88.1 ± 0.02% and 79.1 ± 0.12% and 95.3 ± 0.01% | 97.2 ± 0.2% and 94.2 ± 0.5% and 84.2 ± 0.18% and 105.2 ± 0.2% | –
16.4 µM and 19.4 µM and 17.5 µM and 20.3 µM | – | – | – | – | – | – | Cc1c(C)c2c(c(C)c1O)CCC(C)(C(=O)O)O2 (centres unmarked) [Trolox, reference compound] | 36.08 ± 0.1% and 26.05 ± 0.03% and 35.01 ± 0.3% and 18.08 ± 0.1% | 58.02 ± 0.62% and 55.02 ± 0.12% and 65.2 ± 0.1% and 40.02 ± 0.62% | 67.03 ± 0.02% and 70.03 ± 0.01% and 77.31 ± 0.07% and 55.03 ± 0.02% | 85.01 ± 0.06% and 82.01 ± 0.05% and 89.01 ± 0.5% and 84.01 ± 0.06% | 105.02 ± 0.02% and 109.2 ± 0.22% and 105.12 ± 0.21% and 93.02 ± 0.02% | – | – | – | – | – | – | – | – | –
